Assay results as given in ChEMBL document CHEMBL3865834, “Dihydrobenzofuran Neolignanamides: Laccase-Mediated Biomimetic Synthesis and Antiproliferative Activity” (J Nat Prod, 2016).

Legend:
[1] = Lipophilicity of the compound assessed as capacity factor by HPLC analysis; format: physicochemical
Method in brief: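 Reversed-phase C18 HPLC (4.6 × 250 mm, 5 μm), 1 mL/min, acidified acetonitrile gradient 20→80% B over 30 min, diode-array detection. Capacity factor K = (tR − t0)/t0, where t0 is the retention time of the AA standard.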

[2] = Growth inhibition of human Caco2 cells measured after 72 hrs by MTT assay; format: functional; settings: Caco-2, 72 h
Method in brief: (§1)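 Cells plated at (2.5−3.0) × 10^3 per 0.33 cm2, treated after 24 h with 0.01−100 μM (final) for 3 days at 37 °C, 5% CO2; controls got 0.5−1% DMSO. MTT read at 570 nm, 6−8 wells per value.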

[3] = Growth inhibition of human MCF7 cells measured after 72 hrs by MTT assay; format: functional; settings: MCF7, 72 h; method in brief: as §1
[4] = Growth inhibition of human PC3 cells measured after 72 hrs by MTT assay; format: functional; settings: PC-3, 72 h; method in brief: as §1
[5] = Cell cycle arrest in human Caco2 cells assessed as accumulation at sub-G1 phase at 100 uM measured after 24 to 36 hrs by propidium iodide staining-based flow cytometry; format: functional; settings: Caco-2
Method in brief: (§2)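 Caco-2 cells grown in six-well plates, treated 24–36 h, compared with vehicle-treated cells. Harvested by trypsinization, PBS-washed, fixed in 70% ethanol at 4 °C for at least 30 min. Then RNase A for 1 h at 37 °C, propidium iodide (final 50 μg/mL) for 1 h at 37 °C, and analysed by flow cytometry. Means of three independent experiments.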

[6] = Cell cycle arrest in human Caco2 cells assessed as accumulation at G0/G1 phase at 100 uM measured after 24 to 36 hrs by propidium iodide staining-based flow cytometry (reference value: 51.1%); format: functional; settings: Caco-2; method in brief: as §2
[7] = Cell cycle arrest in human Caco2 cells assessed as accumulation at S-phase at 100 uM measured after 24 to 36 hrs by propidium iodide staining-based flow cytometry (reference value: 18 to 19.5%); format: functional; settings: Caco-2; method in brief: as §2
[8] = Cell cycle arrest in human Caco2 cells assessed as accumulation at G2-phase at 100 uM measured after 24 to 36 hrs by propidium iodide staining-based flow cytometry (reference value: 28%); format: functional; settings: Caco-2; method in brief: as §2
[9] = system: Caco-2; experiment: Induction of apoptosis in human Caco2 cells assessed as viable cells at 100 uM measured after 24 hrs by Alexa Fluor 488 Annexin V/propidium iodide staining-based flow cytometry (reference value: 95.1%); format: functional; settings: Caco-2, 24 h, read-out: Activity
[10] = system: Caco-2; experiment: Induction of apoptosis in human Caco2 cells assessed as early apoptotic cells at 100 uM measured after 24 hrs by Alexa Fluor 488 Annexin V/propidium iodide staining-based flow cytometry (reference value: 3.9%); format: functional
[11] = system: Caco-2; experiment: Induction of apoptosis in human Caco2 cells assessed as late apoptotic cells at 100 uM measured after 24 hrs by Alexa Fluor 488 Annexin V/propidium iodide staining-based flow cytometry (reference value: 1.8%); format: functional
[12] = system: Caco-2; experiment: Induction of apoptosis in human Caco2 cells assessed as necrotic cells at 100 uM measured after 24 hrs by Alexa Fluor 488 Annexin V/propidium iodide staining-based flow cytometry (reference value: […]); format: functional

Row | SMILES | K [1] | GI50 [2] | GI50 [3] | GI50 [4] | other results
1 | COc1cc(CNC(=O)/C=C/c2ccc3c(c2)[C@@H](C(=O)NCc2cc(OC)c(OC)c(OC)c2)[C@H](c2ccc(O)cc2)O3)cc(OC)c1OC (racemic) | 6.35 |  |  |  | 
2 | COc1cc([C@@H]2Oc3c(OC)cc(/C=C/C(=O)NCc4ccc(C)cc4)cc3[C@H]2C(=O)NCc2ccc(C)cc2)ccc1O (racemic) | 8.45 |  |  |  | 
3 | COc1cc([C@@H]2Oc3c(OC)cc(/C=C/C(=O)NCCc4ccc(O)cc4)cc3[C@H]2C(=O)NCCc2ccc(O)cc2)ccc1O (racemic) [GROSSAMIDE] | 2.32 | > 100 µM | 24 µM | 21 µM | 
4 | COc1cc([C@@H]2Oc3c(OC)cc(/C=C/C(=O)NCc4cc(OC)c(OC)c(OC)c4)cc3[C@H]2C(=O)NCc2cc(OC)c(OC)c(OC)c2)ccc1O (racemic) | 6.32 |  |  |  | 
5 | COc1cc(CNC(=O)/C=C/c2cc(O)c3c(c2)[C@@H](C(=O)NCc2cc(OC)c(OC)c(OC)c2)[C@H](c2ccc(O)c(O)c2)O3)cc(OC)c1OC (racemic) | 5.69 |  |  |  | 
6 | Cc1ccc(CNC(=O)/C=C/c2cc(O)c3c(c2)[C@@H](C(=O)NCc2ccc(C)cc2)[C@H](c2ccc(O)c(O)c2)O3)cc1 (racemic) | 7.89 |  |  |  | 
7 | O=C(/C=C/c1cc(O)c2c(c1)[C@@H](C(=O)NCCc1ccc(O)cc1)[C@H](c1ccc(O)c(O)c1)O2)NCCc1ccc(O)cc1 (racemic) | 0.56 | > 10 µM | 39.7 µM | 66 µM | 
8 | Cc1ccc(CNC(=O)/C=C/c2ccc3c(c2)[C@@H](C(=O)NCc2ccc(C)cc2)[C@H](c2ccc(O)cc2)O3)cc1 (racemic) | 8.36 |  |  |  | 
9 | O=c1[nH]cc(F)c(=O)[nH]1 [FLUOROURACIL] |  | 3.3 to 4.2 µM | 3.6 to 3.8 µM | 4.1 to 6.3 µM | Activity [5]: 10.4%; Activity [6]: 50.1%; Activity [7]: 37.5 to 39.8%; Activity [8]: 1.9%; viability at 100 µM [9]: 36.8%; Activity [10]: 56.2%; Activity [11]: 5.3%; Activity [12]: 0.3%
10 | O=C(/C=C/c1ccc2c(c1)[C@@H](C(=O)NCCc1ccc(O)cc1)[C@H](c1ccc(O)cc1)O2)NCCc1ccc(O)cc1 (racemic) | 5.2 | 28.9 µM | 33.2 µM | 26 µM | 
